Measurements as given in ChEMBL document CHEMBL2146441, “2,6-Disubstituted imidazo[2,1-b][1,3,4]thiadiazoles: search for anticancer agents” (2012).

Key:
Type in all cases: functional
[1] = test system: COLO; test: Cytotoxicity against human COLO […] cells assessed as cell growth at 10^-5 M after 48 hrs by SRB assay; settings: read-out: Activity
Summary of the method: (§1)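 NCI-60 screen: lines kept in RPMI 1640 with 5% FBS, seeded at 5000–40,000 cells/well by doubling time, preincubated 24 h at 37 °C in 5% CO2. Time-zero plates TCA-fixed at drug addition. DMSO stocks diluted in medium, 48 h exposure. Fixation in cold TCA (final 10% adherent, 16% suspension), 0.4% SRB stain, solubilised in 10 mM Tris base, A515. Percent growth computed against control and time-zero.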

[2] = test system: Malme-3M; test: Cytotoxicity against human MALME-3M cells assessed as cell growth at 10^-5 M after 48 hrs by SRB assay; settings: read-out: Activity
[3] = test system: MDA-MB-435; test: Cytotoxicity against human MDA-MB-435 cells assessed as cell growth at 10^-5 M after 48 hrs by SRB assay; settings: MDA-MB-435, 48 h, read-out: Activity
[4] = test system: OVCAR-5; test: Cytotoxicity against human OVCAR5 cells assessed as cell growth at 10^-5 M after 48 hrs by SRB assay; settings: OVCAR-5, 48 h, read-out: Activity
[5] = test system: CCRF-CEM; test: Cytotoxicity against human CCRF-CEM cells assessed as cell growth at 10^-4 M after 48 hrs by SRB assay; settings: read-out: Activity; summary of the method: as §1
[6] = test system: HL-60; test: Cytotoxicity against human HL60 cells assessed as cell growth at 10^-4 M after 48 hrs by SRB assay; settings: HL-60, 48 h, read-out: Activity
Summary of the method: (§2)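 NCI-60 five-dose screen. Cells were grown in RPMI 1640 with 5% FBS and seeded at 5000–40,000 cells/well according to doubling time. They were pre-incubated 24 h at 37 °C in 5% CO₂, and time-zero (Tz) plates were TCA-fixed at drug addition. Five 10-fold dilutions of DMSO stock were applied for 48 h. Read-out was SRB staining, 515 nm absorbance, with percent growth calculated versus Tz and untreated control.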

[7] = test system: HOP-62; test: Cytotoxicity against human HOP62 cells assessed as cell growth at 10^-4 M after 48 hrs by SRB assay; settings: HOP-62, 48 h, read-out: Activity; summary of the method: as §2
[8] = test system: NCI-H226; test: Cytotoxicity against human NCI-H226 cells assessed as cell growth at 10^-4 M after 48 hrs by SRB assay; settings: NCI-H226, 48 h, read-out: Activity
[9] = test system: COLO; test: Cytotoxicity against human COLO […] cells assessed as cell growth at 10^-4 M after 48 hrs by SRB assay; settings: read-out: Activity; summary of the method: as §1
[10] = test system: HCT-116; test: Cytotoxicity against human HCT116 cells assessed as cell growth at 10^-4 M after 48 hrs by SRB assay; settings: HCT-116, 48 h, read-out: Activity; summary of the method: as §2
[11] = test system: UACC-62; test: Cytotoxicity against human UACC62 cells assessed as cell growth at 10^-4 M after 48 hrs by SRB assay; settings: UACC-62, 48 h, read-out: Activity
[12] = test system: OVCAR-8; test: Cytotoxicity against human OVCAR8 cells assessed as cell growth at 10^-4 M after 48 hrs by SRB assay; settings: OVCAR-8, 48 h, read-out: Activity
[13] = test system: CAKI-1; test: Cytotoxicity against human Caki1 cells assessed as cell growth at 10^-4 M after 48 hrs by SRB assay; settings: CAKI-1, 48 h, read-out: Activity; summary of the method: as §1
[14] = test system: OVCAR-8; test: Cytotoxicity against human OVCAR8 cells assessed as cell growth at 10^-7 M after 48 hrs by SRB assay; settings: OVCAR-8, 48 h, read-out: Activity
[15] = test system: RXF 393; test: Cytotoxicity against human RXF393 cells assessed as cell growth at 10^-7 M after 48 hrs by SRB assay; settings: RXF 393, 48 h, read-out: Activity
[16] = test system: MOLT-4; test: Cytotoxicity against human MOLT4 cells assessed as cell growth at 10^-8 M after 48 hrs by SRB assay; settings: MOLT-4, 48 h, read-out: Activity
[17] = test system: KM12; test: Cytotoxicity against human KM12 cells assessed as cell growth at 10^-8 M after 48 hrs by SRB assay; settings: KM12, 48 h, read-out: Activity
[18] = test system: SNB-75; test: Cytotoxicity against human SNB75 cells assessed as cell growth at 10^-8 M after 48 hrs by SRB assay; settings: SNB-75, 48 h, read-out: Activity
[19] = test system: OVCAR-8; test: Cytotoxicity against human OVCAR8 cells assessed as cell growth at 10^-8 M after 48 hrs by SRB assay; settings: OVCAR-8, 48 h, read-out: Activity
[20] = test system: PC-3; test: Cytotoxicity against human PC3 cells assessed as cell growth at 10^-8 M after 48 hrs by SRB assay; settings: PC-3, 48 h, read-out: Activity
[21] = test system: NCI-H460; test: Cytotoxicity against human NCI-H460 cells assessed as cell growth at 10^-6 M after 48 hrs by SRB assay; settings: NCI-H460, 48 h, read-out: Activity
[22] = test system: SF-539; test: Cytotoxicity against human SF539 cells assessed as cell growth at 10^-6 M after 48 hrs by SRB assay; settings: SF-539, 48 h, read-out: Activity
[23] = test system: CAKI-1; test: Cytotoxicity against human Caki1 cells assessed as cell growth at 10^-6 M after 48 hrs by SRB assay; settings: CAKI-1, 48 h, read-out: Activity; summary of the method: as §1
[24] = test system: TK-10; test: Cytotoxicity against human TK10 cells assessed as cell growth at 10^-6 M after 48 hrs by SRB assay; settings: TK-10, 48 h, read-out: Activity
[25] = test system: IGROV-1; test: Growth inhibition of human IGROV1 cells after 48 hrs by SRB assay; settings: IGROV-1, 48 h; for CC50: read-out: LC50 (the source's name)
Summary of the method: (§3)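 Adherent NCI-60 lines grown in RPMI 1640 with 5% FBS, seeded at 5000–40,000 cells/well, and preincubated 24 h at 37 °C, 5% CO2. Compound, stocked in DMSO, given either once at 10^-5 M or at five 10-fold dilutions for 48 h. Cells fixed with cold TCA (final 10%), stained with 0.4% SRB, and read at 515 nm. GI50 taken as 50% reduction in net protein increase versus time-zero and control plates.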

[26] = test system: HOP-92; test: Growth inhibition of human HOP92 cells after 48 hrs by SRB assay; settings: HOP-92, 48 h; for CC50: read-out: LC50 (the source's name); summary of the method: as §3
[27] = test system: HCC 2998; test: Growth inhibition of human HCC2998 cells after 48 hrs by SRB assay; settings: HCC 2998, 48 h; summary of the method: as §3
[28] = test system: HT-29; test: Growth inhibition of human HT-29 cells after 48 hrs by SRB assay; settings: HT-29, 48 h; summary of the method: as §3
[29] = test system: MCF7; test: Cytotoxicity against human MCF7 cells assessed as cell growth at 10^-6 M after 48 hrs by SRB assay; settings: MCF7, 48 h, read-out: Activity
[30] = test system: MOLT-4; test: Cytotoxicity against human MOLT4 cells assessed as cell growth at 10^-5 M after 48 hrs by SRB assay; settings: MOLT-4, 48 h, read-out: Activity
[31] = test system: EKVX; test: Cytotoxicity against human EKVX cells assessed as cell growth at 10^-5 M after 48 hrs by SRB assay; settings: read-out: Activity; summary of the method: as §1

| Structure (SMILES) | growth at 10 µM [1] [%] | growth at 10 µM [2] [%] | growth at 10 µM [3] [%] | growth at 10 µM [4] [%] | growth at 100 µM [5] [%] | growth at 100 µM [6] [%] | growth at 100 µM [7] [%] | growth at 100 µM [8] [%] | growth at 100 µM [9] [%] | growth at 100 µM [10] [%] | growth at 100 µM [11] [%] | growth at 100 µM [12] [%] | growth at 100 µM [13] [%] | growth at 0.1 µM [14] [%] | growth at 0.1 µM [15] [%] | growth at 0.01 µM [16] [%] | growth at 0.01 µM [17] [%] | growth at 0.01 µM [18] [%] | growth at 0.01 µM [19] [%] | growth at 0.01 µM [20] [%] | further results |
| --- | --- | --- | --- | --- | --- | --- | --- | --- | --- | --- | --- | --- | --- | --- | --- | --- | --- | --- | --- | --- | --- |
| COc1ccc(-c2nn3cc(-c4ccc(O)cc4O)nc3s2)cc1 | 35 | -30 | 14 | 20 | 8 | -25 | -22 | -19 | -27 | -55 | -72 | -8 | -9 | 98 | 104 | 100 | 98 | 69 | 102 | 96 | growth at 1 µM [21]: 75%; growth at 1 µM [22]: 97%; growth at 1 µM [23]: 69%; growth at 1 µM [24]: 101%; GI50 [25]: 2.23 µM; TGI [25]: 37.4 µM; CC50 [25]: > 100 µM; GI50 [26]: 0.231 µM; TGI [26]: 2.68 µM; CC50 [26]: > 100 µM; GI50 [27]: 4.37 µM; LC50 (concentration causing 50% net cell kill) [27]: > 100 µM; TGI [27]: 84.4 µM; GI50 [28]: 2.95 µM; LC50 (concentration killing 50% of cells) [28]: > 100 µM; TGI [28]: 20.2 µM; growth at 1 µM [29]: 70%; growth at 10 µM [30]: 20%; growth at 10 µM [31]: 15% |
| COc1ccc(-c2nn3cc(-c4cccc(N)c4)nc3s2)cc1 | 42 | -16 | 11 | 47 | 6 | -14 | -54 | -61 | -56 | -91 | -41 | -54 | -39 | 107 | 85 | 103 | 98 | 70 | 104 | 91 | growth at 1 µM [21]: 76%; growth at 1 µM [22]: 91%; growth at 1 µM [23]: 46%; growth at 1 µM [24]: 118%; GI50 [25]: 2.65 µM; TGI [25]: 34.4 µM; CC50 [25]: > 100 µM; GI50 [26]: 0.114 µM; TGI [26]: 0.989 µM; CC50 [26]: 87.2 µM; GI50 [27]: 1.08 µM; LC50 (concentration causing 50% net cell kill) [27]: > 100 µM; TGI [27]: > 100 µM; GI50 [28]: 4.27 µM; LC50 (concentration killing 50% of cells) [28]: > 100 µM; TGI [28]: 23.2 µM; growth at 1 µM [29]: 65%; growth at 10 µM [30]: 21%; growth at 10 µM [31]: 2% |
